KCNK9 inh: human KCNK9 channel inhibition | Q9NPC2 | HEK293 KCNK9, FluxOR thallium flux fluorescence; active compounds read low | B-score at 10 µM | 310,000 tested, 1.2% active;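 active = ratio B-score over 3 SD below the library mean, with starting fluorescence within 5 SD of its mean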;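 note: negative B-score means less thallium flux so channel inhibition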
Target sequence (Q9NPC2 whole entry, looked up): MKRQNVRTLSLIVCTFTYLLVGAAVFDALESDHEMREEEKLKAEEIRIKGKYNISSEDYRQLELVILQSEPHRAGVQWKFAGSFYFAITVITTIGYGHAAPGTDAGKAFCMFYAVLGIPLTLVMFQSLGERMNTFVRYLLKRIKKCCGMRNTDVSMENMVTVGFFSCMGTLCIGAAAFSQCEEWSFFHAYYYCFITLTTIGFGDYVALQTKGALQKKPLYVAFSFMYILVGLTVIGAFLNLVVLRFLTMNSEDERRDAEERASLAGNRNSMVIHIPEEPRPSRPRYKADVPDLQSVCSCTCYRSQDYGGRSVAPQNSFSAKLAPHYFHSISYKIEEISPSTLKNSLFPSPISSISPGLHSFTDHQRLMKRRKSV
KCNQ1 pot: potentiates or activates the human KCNQ1 potassium channel; P51787; CHO-K1 KCNQ1, thallium flux FluxOR fluorescence; active compounds read high; B-score at 10 µM; 310,000 tested, 0.35% active; AID 2648;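 active = fluorescence ratio B-score, a plate-corrected score, at least three library SD, with initial intensity B-score within 5 SD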
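Assay system: CHO-K1 cells stably expressing KCNQ1. Medium: assay buffer for compound exposure, DMSO matched across wells. Timing: 37 °C overnight plating, 90-min dark dye load, 20-min compound pretreatment. Signal: kinetic FluxOR fluorescence, 10 s baseline plus 110 s post-stimulus.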
KCNQ1 inh: inhibitors of human KCNQ1 potassium channel; P51787; CHO-K1 KCNQ1, FluxOR thallium flux fluorescence; active compounds read high; B-score at 10 µM; 310,000 tested, 1.3% active; AID 2642;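 active = compounds whose thallium flux B-score, printed positive for inhibition, exceeds three library SD while starting fluorescence stays within three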;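 note: channel opened by potassium depolarization with thallium stimulus after 20 min compound exposure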
hERG rescue: compounds protecting human hERG from proarrhythmic drug block. CHO-hERG, FluxOR thallium flux, dofetilide IC70 present. activation (rescue from dofetilide block), less the hit threshold, % at 10 µM. 310,000 tested, 0.51% active. AID 1511;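 active = activation above the mean of controls blocked by dofetilide plus 5 SD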;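 note: thallium influx through hERG after potassium depolarization seen as dye fluorescence rise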
KCC2 mod: KCC2 (human) Cl- transport modulation; Q9H2X9; KCC2 cells, thallium flux FluoZin-2 fluorescence; B-score of Tl+ flux slope (higher = more flux/activation; lower = inhibition) at 10 µM; 190,000 tested, 2.2% active; AID 1456;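 active = thallium flux slope and its plate-corrected score both differing from the plate sample mean at a set confidence after two filtering rounds, in either direction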;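 note: slope of fluorescence scaled to starting intensity during 10 to 20 s after thallium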
KCNK3 inh: human KCNK3 channel inhibition, primary screen | O14649 | CHO-KCNK3 thallium flux, FluxOR fluorescence; active compounds read low | B-score at 10 µM | 340,000 tested, 0.84% active | AID 602410;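 active = B-score under library mean minus 4 SD, starting fluorescence ratio at most library mean plus 5 SD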;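 note: more negative B-score means stronger inhibition of thallium flux through KCNK3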
KCNK9 inh conf: human KCNK9 inhibitor confirmation; shares compounds with KCNK9 inh; HEK293 KCNK9 cells, FluxOR thallium flux fluorescence; inhibition, % at 10 µM; 4,900 tested, 43% active; AID 492992;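 active = thallium signal inhibited by more than 5 SD of the compound-free buffer control wells, on both duplicate plates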
Kir2-1 spec: tests whether KCNK9 modulators also affect mouse Kir2.1; AID 492993; Kir2.1 cells, FluxOR thallium flux fluorescence; 4,900 tested, 4% active; inhibition, % at 10 µM; shares compounds with KCNK9 inh;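 active = thallium signal drop more than 5 SD beyond the mean of the no-compound control wells, seen in both duplicate plates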;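 note: signal is fluorescence rise after thallium addition divided by baseline fluorescence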
HEK293 Tl ctr: second counter-screen for KCNK9 modulators: effect in non-induced cells; shares compounds with KCNK9 inh; non-induced KCNK9-HEK293, FluxOR thallium flux; inhibition, % at 10 µM; 4,900 tested, 40% active;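 active = thallium signal drop beyond 5 SD of the untreated control mean, on both duplicate plates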
Large screens that a line does not name were inactive (follow-up assays come after a bar, where shown). Only some compounds are listed: those with a hit (about 4.1% of all), similar ones and a draw of the others.

CCn1cc(Cl)c(C(=O)Nc2ccc3c(c2)OCCO3)n1	none (no result: KCC2 mod)
COC(=O)c1cn(C(=O)c2ccc(C)cc2C)c2ccccc12	none | KCNK9 inh conf inactive | Kir2-1 spec inactive | HEK293 Tl ctr 32%
COc1cc(Cl)c(CNC[C@H]2O[C@@H](n3cnc4c(N)ncnc43)[C@H](O)[C@@H]2O)c(Cl)c1O	none (no result: KCNK9 inh, KCNQ1 pot, KCNQ1 inh, hERG rescue, KCC2 mod)
O=C(CCNC(=O)C1CCN(S(=O)(=O)c2ccccc2)CC1)Nc1cccc(C(F)(F)F)c1	none (no result: KCC2 mod)
COc1cc(CN(C)Cc2cccc3ccccc23)cc([N+](=O)[O-])c1O	none (no result: KCC2 mod)
O/N=C/Cc1[nH]c2ccccc2c1-c1ccccc1	KCNK9 inh -9.1 (no result: KCC2 mod) | KCNK9 inh conf 47% | Kir2-1 spec inactive | HEK293 Tl ctr inactive
CC(=O)c1ccc(OCc2cc(C(=O)N3CC[C@@H]4CCCC[C@H]4C3)no2)cc1	none (no result: KCC2 mod)
COc1ccc(C(=O)C(CCCCC(CN(C)C)C(=O)c2ccc(OC)cc2)CN(C)C)cc1 (centres undefined)	none
CCOC(=O)C1CCCN(C(=O)CN2C(=O)NC(C)(c3ccc4ccccc4c3)C2=O)C1 (centres undefined)	none (no result: KCC2 mod)
CN(c1ccccc1)c1ccc(/C=C(/CCC(=O)O)c2nc3ccccc3s2)cc1[N+](=O)[O-]	none (no result: KCNK9 inh, KCNQ1 pot, KCNQ1 inh, hERG rescue, KCC2 mod)
Cc1c(C(=O)CN2CCN(c3ccccc3)CC2)c2ccccc2n1C	none (no result: KCC2 mod) | KCNK9 inh conf inactive | Kir2-1 spec inactive | HEK293 Tl ctr inactive
COc1cccc(C(=O)N2c3ccccc3Sc3ccccc32)c1	KCNK9 inh -11 | KCNK9 inh conf 58% | Kir2-1 spec inactive | HEK293 Tl ctr 48%
Cc1ccsc1C(=O)N1CCN(c2ccccn2)CC1	KCNK9 inh -8.1 (no result: KCC2 mod) | KCNK9 inh conf inactive | Kir2-1 spec inactive | HEK293 Tl ctr inactive
N/C(Cc1ccc(Cl)cc1Cl)=N\OC(=O)c1cccs1	none
CCOc1ccc(C2=C(C=Nc3c(C)n(C)n(-c4ccccc4)c3=O)C(c3ccc(F)cc3)c3ccccc3O2)cc1 (centres undefined)	none | KCNK9 inh conf inactive | Kir2-1 spec inactive | HEK293 Tl ctr inactive
CCc1nnc(NC(=O)CSc2nnc(-c3ccccc3OC)n2-c2ccccc2)s1	KCNK9 inh -17 | KCNK9 inh conf 68% | Kir2-1 spec inactive | HEK293 Tl ctr 32%
CCC1SC2=NC(C)=C(C(=O)OCCOC)C(/C=C/c3ccccc3OC)N2C1=O (centres undefined)	none | KCNK9 inh conf inactive | Kir2-1 spec inactive | HEK293 Tl ctr 34%
O=C(O)CSc1nnc(COc2ccc(Br)cc2)n1-c1ccccc1	none (no result: KCC2 mod)
O=c1cc(N2CCCCC2)c(-c2ccccc2)nn1Cc1ccc(Cl)cc1Cl	KCNK9 inh -21, KCNQ1 inh 9 | KCNK9 inh conf 80% | Kir2-1 spec inactive | HEK293 Tl ctr 46%
CC(C)C(=O)NC(c1ccc(Cl)cc1Cl)c1ccc2cccnc2c1O (centres undefined)	none (no result: KCC2 mod) | KCNK9 inh conf inactive | Kir2-1 spec inactive | HEK293 Tl ctr 28.5%
Cc1ccccc1C(=O)Nc1sc(C)c(C)c1C(=O)c1ccccc1	KCNQ1 inh 8 | KCNK9 inh conf inactive | Kir2-1 spec inactive | HEK293 Tl ctr inactive
Cc1ccccc1OCC(=O)NCCC1=CCCCC1	none
O=C(N/N=C/c1cc2c3c(c1O)CCCN3CCC2)c1ccccc1O	KCNK9 inh -9.95, KCNQ1 inh 12, KCNK3 inh -10.2 | KCNK9 inh conf 49.0% | Kir2-1 spec inactive | HEK293 Tl ctr 55.0%
Fc1ccc(Cn2c(SCc3ccc(F)c(C(F)(F)F)c3)nnc2C(F)(F)F)cc1	KCNK9 inh -10 (no result: KCC2 mod) | KCNK9 inh conf 42% | Kir2-1 spec inactive | HEK293 Tl ctr 44%
CCn1cnc2c1c(=O)n(Cc1nnc3n1-c1ccccc1SC3)c(=O)n2Cc1ccccc1	none | KCNK9 inh conf inactive | Kir2-1 spec inactive | HEK293 Tl ctr inactive
COc1ccc(CNC(=O)C[C@H]2C(=O)N(c3ccccc3)C[C@@H]2Cc2ccccc2)cc1	KCNK9 inh -9.91 (no result: KCC2 mod) | KCNK9 inh conf 59.5% | Kir2-1 spec inactive | HEK293 Tl ctr inactive

Screens: PubChem BioAssay, several laboratories
